Measurements from ChEMBL document CHEMBL1139869, “Design and synthesis of novel quinolinone-3-aminoamides and their alpha-lipoic acid adducts as antioxidant and anti-inflammatory agents” (2007).
Activity calls are given as the source filed them. The rule behind the calls is not given here.

How the values were obtained:
[1] = tested on: Rattus norvegicus; assay: Inhibition of carrageenan-induced Fischer 344 rat paw edema at 0.01 mmol/kg, ip; assay type: functional; conditions: Fischer 344, ip
In short: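 Fischer 344 rats (150-200 g), both sexes, pregnant females excluded; 6-15 per group. Paw edema was induced by intradermal injection of 0.1 mL 2% carrageenin in water into the right hind paw. Compound at 0.01 mmol/kg, suspended in water with a few drops of Tween 80, was given ip at the same time. Rats were euthanized at 3.5 h. Injected minus uninjected paw weight was expressed as % inhibition versus water-treated controls. Mean of two experiments.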

[2] = Antioxidant activity assessed as DPPH reducing activity at 0.5 mM after 60 mins; assay type: functional; parameters: scale not given: the % may be the effect or the level left
In short: (§1)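 DPPH in absolute ethanol was mixed with an equal volume of compound in ethanol (0.1 or 0.5 mM); ethanol served as control. Absorbance at 517 nm was read after 20 and 60 min at room temperature. At least triplicate.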

[3] = target: T1, Seed linoleate 13S-lipoxygenase-1 (Glycine max) (UniProt P08170); assay: Inhibition of soybean lipoxygenase at 0.1 mM
T1 sequence (whole entry): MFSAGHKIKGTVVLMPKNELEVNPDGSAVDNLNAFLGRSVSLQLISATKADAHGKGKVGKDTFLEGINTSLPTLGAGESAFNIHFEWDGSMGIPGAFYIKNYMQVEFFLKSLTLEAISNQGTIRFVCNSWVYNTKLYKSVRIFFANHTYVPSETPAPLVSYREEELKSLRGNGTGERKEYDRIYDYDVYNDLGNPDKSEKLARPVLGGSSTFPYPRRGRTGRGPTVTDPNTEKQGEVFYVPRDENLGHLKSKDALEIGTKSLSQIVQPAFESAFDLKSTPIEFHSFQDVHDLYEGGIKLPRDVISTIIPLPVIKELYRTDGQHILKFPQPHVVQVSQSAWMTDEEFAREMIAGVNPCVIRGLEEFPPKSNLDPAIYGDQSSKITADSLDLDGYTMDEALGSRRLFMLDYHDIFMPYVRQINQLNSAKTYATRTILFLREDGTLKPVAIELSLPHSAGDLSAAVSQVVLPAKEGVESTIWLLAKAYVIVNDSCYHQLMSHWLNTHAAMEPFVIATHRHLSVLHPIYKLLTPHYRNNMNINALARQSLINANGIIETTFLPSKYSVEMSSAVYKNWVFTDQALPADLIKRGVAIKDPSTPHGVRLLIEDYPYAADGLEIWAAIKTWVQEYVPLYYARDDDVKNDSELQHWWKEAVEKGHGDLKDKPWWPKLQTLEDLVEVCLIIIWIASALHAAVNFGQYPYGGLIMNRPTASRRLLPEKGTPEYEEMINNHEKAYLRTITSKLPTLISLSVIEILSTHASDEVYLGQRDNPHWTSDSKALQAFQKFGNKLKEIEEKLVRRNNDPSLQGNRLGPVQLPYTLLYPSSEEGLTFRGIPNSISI
In short: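 Soybean lipoxygenase solution (1/9 × 10⁴ w/v in saline) was incubated at room temperature with sodium linoleate (0.1 mM) and compound dissolved in ethanol. UV absorbance-based read-out. At least triplicate.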

[4] = Antioxidant activity assessed as DPPH reducing activity at 0.1 mM after 60 mins; assay type: functional; parameters: scale not given: the % may be the effect or the level left; in short: as §1
[5] = Antioxidant activity assessed as DPPH reducing activity at 0.1 mM after 20 mins; assay type: functional; parameters: scale not given: the % may be the effect or the level left; in short: as §1
[6] = Antioxidant activity assessed as DMSO hydroxyl radical scavenging activity at 0.1 mM; assay type: functional
In short: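 Hydroxyl radicals generated by Fe3+/ascorbic acid; reaction mix contained EDTA 0.1 mM, Fe3+ 167 µM, DMSO 33 mM and ascorbic acid 10 mM in 50 mM phosphate buffer pH 7.4, with test compound at 0.1 mM. Incubated 30 min at 37 °C, then stopped with trichloroacetic acid (17% w/v). Formaldehyde from DMSO oxidation was measured by the Nash method at 425 nm. At least triplicate.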

[7] = Antioxidant activity assessed as DPPH reducing activity at 0.5 mM after 20 mins; assay type: functional; parameters: scale not given: the % may be the effect or the level left; in short: as §1

| SMILES | inhibition [3] | Activity [3] | inhibition in vivo at 10 µmol/kg [1] | Activity [2] | Activity [4] | Activity [5] | Activity [6] | Activity [7] |
| --- | --- | --- | --- | --- | --- | --- | --- | --- |
| Cn1c(=O)c(C(=O)NCCN)c(O)c2ccccc21 | 99.5% | – | 67% | 37.1% | 11.5% | 5.6% | 40.1% | 20.9% |
| Cn1c(=O)c(C(=O)NCCCCCCN)c(O)c2ccccc21 | 92.1% | – | 68.5% | 21.9% | 8.3% | 3.1% | 59.3% | 13.7% |
| CC(Cc1ccc(O)c(O)c1)C(C)Cc1ccc(O)c(O)c1 (stereo unspecified) | – | – | – | 98% | – | – | – | 96.5% |
| O=C(O)CCCCC1CCSS1 (stereo not drawn) [LIPOIC ACID, ALPHA] | 29.1% | – | 29.6% | 6.8% | 27.1% | 20.3% | 38.6% | 5.2% |
| COc1ccc2c(c1)c(CC(=O)O)c(C)n2C(=O)c1ccc(Cl)cc1 [INDOMETHACIN] | – | – | 47% | – | – | – | – | – |
| Cc1c(C)c2c(c(C)c1O)CCC(C)(C(=O)O)O2 (stereo unspecified) | – | – | – | – | – | – | 88.2% | – |
| Cn1c(=O)c(C(=O)Nc2ccc(N)cc2)c(O)c2ccccc21 | 50.8% | – | 69.5% | 83.7% | 88.1% | 90.2% | 20.7% | 85.1% |
| COC(=O)c1c(O)c2ccccc2n(C)c1=O | 72.4% | – | 58.8% | 18.4% | 7.4% | 8.3% | 45% | 17.5% |

The next lines start with results.

| inhibition [3] | Activity [3] | SMILES | inhibition in vivo at 10 µmol/kg [1] | Activity [2] | Activity [4] | Activity [5] | Activity [6] | Activity [7] |
| --- | --- | --- | --- | --- | --- | --- | --- | --- |
| 100% | – | O=C(CCCCC1CCSS1)Nc1ccccc1NC(=O)c1c(O)c2ccccc2n(-c2ccccc2)c1=O (stereo unspecified) | 63% | 28.5% | 16.1% | 9.7% | inactive | 11% |
| 82.3% | – | NCCNC(=O)c1c(O)c2ccccc2n(-c2ccccc2)c1=O | 68.1% | 7.9% | 10% | 7.2% | 78.6% | 1.4% |
| – | inactive | Nc1ccccc1NC(=O)c1c(O)c2ccccc2n(-c2ccccc2)c1=O | 48.5% | 34.7% | 16.3% | 9.4% | 98% | 21.3% |
| 71.3% | – | Cn1c(=O)c(C(=O)Nc2ccccc2N)c(O)c2ccccc21 | 85.3% | 41.4% | 13.5% | 6% | 60.5% | 28.8% |
| – | inactive | O=C(CCCCC1CCSS1)NCCNC(=O)c1c(O)c2ccccc2n(-c2ccccc2)c1=O (stereo unspecified) | 45.5% | 14.1% | 7.8% | 6.4% | 0% | inactive |
| 100% | – | COC(=O)c1c(O)c2ccccc2n(-c2ccccc2)c1=O | 37.1% | 19.3% | 9.1% | 9.1% | 95% | 16.8% |
| 17.6% | – | NCCCCCCNC(=O)c1c(O)c2ccccc2n(-c2ccccc2)c1=O | 68.8% | 28.1% | 17.5% | 11.6% | 27.1% | 19.3% |
| 66.5% | – | Cn1c(=O)c(C(=O)NCCNC(=O)CCCCC2CCSS2)c(O)c2ccccc21 (stereo unspecified) | 48.2% | 40.1% | 3.4% | 10.9% | 67.9% | 28.8% |
| 58.9% | – | Nc1ccc(NC(=O)c2c(O)c3ccccc3n(-c3ccccc3)c2=O)cc1 | 56.4% | 89.2% | 88.3% | 89% | 10% | 94.4% |
| 79.1% | – | Cn1c(=O)c(C(=O)NCCCCCCNC(=O)CCCCC2CCSS2)c(O)c2ccccc21 (stereo unspecified) | 53% | 38.8% | 13% | 9.1% | 28.6% | 28.4% |
| 64% | – | O=C(CCCCC1CCSS1)NCCCCCCNC(=O)c1c(O)c2ccccc2n(-c2ccccc2)c1=O (stereo unspecified) | 50% | 29.5% | 10.2% | 6.2% | inactive | 23.9% |
